In ChEMBL document CHEMBL1147826, “Activity of B-nor analogues of neurosteroids on the GABA(A) receptor in primary neuronal cultures” (J Med Chem, 2006):
The source made the active and inactive calls. The rule behind the calls is not given here.

What was measured:
[1] = molecular target: T1, GABA-A receptor; anion channel (Mus musculus) (UniProt Q8BHJ7+P26048+Q8QZW7+P50571+Q9R0Y8+P22723+A2AMW3+P62812+Q9JLF1+P26049+P22933+Q9D6F4+P63080+P27681+P16305); experiment: Effect on GABA-A-induced 36chloride ion influx in mouse embryo cortical neurons at 10 uM relative to basal value; format: functional
Summary of the method: (§1)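 Primary cortical neurons from 16-day mouse embryos, cultured 7-9 days with 5 µM fluorodeoxyuridine/20 µM uridine to block glia. 45 min preincubation in Earle's salt solution pH 7.4 at 36.8 °C, then 10 min at room temperature. 7 s uptake of 36Cl (0.2-0.7 µCi/mL) with or without 5 µM GABA plus steroid. Basal uptake measured without GABA or steroid. Lysate counted by scintillation.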

[2] = molecular target: T1, GABA-A receptor; anion channel (Mus musculus); experiment: (§2) Increase in [3H]flunitrazepam binding to GABA-A receptor in mouse embryo cortical neurons; format: protein-complex assay
Summary of the method: (§3)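 Intact mouse embryonic cortical neurons at 7-9 days in vitro, washed into HEPES buffer pH 7.3. Incubated 30 min at 25 °C with 1.3-2.0 nM [3H]flunitrazepam and steroid (1 nM-30 µM, DMSO <0.5% final). Nonspecific binding taken with 20 µM diazepam; 100 µM GABA as positive control. Data as % of control binding. EC50 from sigmoid fits of at least six concentrations in triplicate, 3-5 independent curves.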

[3] = molecular target: T1, GABA-A receptor; anion channel (Mus musculus); experiment: Effect on 36chloride ion influx in mouse embryo cortical neurons in absence of GABA-A at 10 uM relative to basal value; format: functional; summary of the method: as §1
[4] = molecular target: GABA-A receptor; anion channel (Rattus norvegicus) (UniProt O09028+P15431+P18506+P18508+P19969+P20236+P23574+P23576+P28471+P28473+P30191+P62813+P63079+P63138+Q91ZM7+Q9ES14); experiment: Inhibition of [35S]TBPS binding to GABA-A receptor in Wistar rat brain membrane at 10 uM; format: cell membranes
Summary of the method: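 Whole-brain membranes from adult male Wistar rats in 20 mM KH2PO4/200 mM KCl, pH 7.4. Incubated 60 min at 37 °C with 2 nM [35S]TBPS, 1 µM GABA and steroid. Nonspecific binding defined with 200 µM picrotoxinin. Results expressed as % of DMSO controls.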

[5] = molecular target: GABA-A receptor; anion channel; experiment: as §2; format: protein-complex assay; summary of the method: as §3
Cortical neurone [6] = experiment: Loss of viability of cortical neuron at 100 uM after 24 hrs; format: functional, cell-based; settings: Mus musculus
Summary of the method: (§4)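 Mouse embryonic cortical neuron cultures exposed to steroid at 10 µM for 72 h, or 100 µM for 24 or 72 h. MTT (250 µg/mL in HEPES buffer) for 15 min at 37 °C, formazan dissolved in 5% SDS and read at 560 nm. Expressed as % of untreated controls. Two independent experiments in triplicate.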

Cortical neurone [7] = experiment: Loss of viability of cortical neuron at 10 uM after 72 hrs; format: functional, cell-based; settings: Mus musculus; summary of the method: as §4
Cortical neurone [8] = experiment: Loss of viability of cortical neuron at 100 uM after 72 hrs; format: functional, cell-based; settings: Mus musculus; summary of the method: as §4

Compound | Activity [1] | Activity [2] | also measured
CC(=O)[C@H]1CC[C@H]2[C@@H]3C(=O)C[C@H]4C[C@H](O)CC[C@]4(C)[C@H]3CC[C@]12C | 90% | inactive | 
CC(=O)[C@H]1CC[C@H]2[C@@H]3C[C@H]4C[C@H](O)CC[C@]4(C)[C@H]3CC[C@]12C | 199% |  | Activity [3]: 1.7%; inhibition [4]: 33%; Log EC50 [5]: -6.61; Activity (Cortical neurone [6]): inactive; Activity (Cortical neurone [7]): inactive
CC(=O)[C@H]1CC[C@H]2[C@H]3C(=C4CC[C@@H](O)C[C@@]4(C)[C@H]3O)CC[C@]12C | 76% | inactive | 
CC(=O)[C@H]1CC[C@H]2[C@@H]3[C@H]4O[C@]45C[C@H](O)CC[C@]5(C)[C@H]3CC[C@]12C | 104% | inactive | 
CC(=O)[C@H]1CC[C@H]2[C@@H]3C[C@@H]4C[C@H](O)CC[C@]4(C)[C@H]3CC[C@]12C | 172% |  | Activity [3]: 1.7%; Log EC50 [5]: -6.03; Activity (Cortical neurone [6]): inactive; Activity (Cortical neurone [7]): inactive
CC(=O)[C@H]1CC[C@H]2[C@@H]3CC(=O)[C@H]4C[C@H](O)CC[C@]4(C)[C@H]3CC[C@]12C | 100% | inactive | 
CC(=O)[C@H]1CC[C@H]2[C@@H]3C(=O)[C@H]4C[C@H](O)CC[C@]4(C)[C@H]3CC[C@]12C | 82% | inactive | 
CC(=O)[C@H]1CC[C@H]2[C@@H]3C(=O)N[C@H]4C[C@H](O)CC[C@]4(C)[C@H]3CC[C@]12C | 81% | inactive | 
CC(=O)[C@H]1CC[C@H]2[C@@H]3[C@@H]4O[C@@]45C[C@H](O)CC[C@]5(C)[C@H]3CC[C@]12C | 103% | inactive | 
CC(=O)[C@H]1CC[C@H]2[C@@H]3CN[C@H]4C[C@H](O)CC[C@]4(C)[C@H]3CC[C@]12C | 86% | inactive | 
CC(=O)[C@H]1CC[C@H]2[C@@H]3[C@H]4O[C@]45C[C@@H](O)CC[C@]5(C)[C@H]3CC[C@]12C | 99% | inactive | 
CC(=O)[C@H]1CC[C@H]2[C@@H]3CC[C@@H]4C[C@H](O)CC[C@]4(C)[C@H]3CC[C@]12C [ELTANOLONE] | 162% |  | Log EC50 [5]: -5.93
CC(=O)[C@H]1CC[C@H]2[C@@H]3CC=C4C[C@H](O)CC[C@]4(C)[C@H]3CC[C@]12C | 131% |  | 
CC(=O)[C@H]1CC[C@H]2[C@@H]3CC[C@H]4C[C@H](O)CC[C@]4(C)[C@H]3CC[C@]12C [BREXANOLONE] | 164% |  | Activity (Cortical neurone [8]): Active; Log EC50 [5]: -6.06; Activity (Cortical neurone [6]): inactive; Activity (Cortical neurone [7]): inactive
